From ChEMBL document CHEMBL3045454, “Synthesis and fungicidal activity of aryl carbamic acid-5-aryl-2-furanmethyl ester” (2010)

What was measured:
[1] = test system: Plutella xylostella; experiment: Insecticidal activity against Plutella xylostella (diamondback moth) assessed as mortality at 600 mg/L measured after 72 hr; assay type: functional
[2] = test system: Botrytis cinerea; experiment: Fungicidal activity Botrytis cinerea assessed as inhibition of mycelium growth at 50 mg/L at 24 degC measured after 2 days; conditions: 48 h
[3] = test system: Corynespora cassiicola; experiment: Fungicidal activity Corynespora cassiicola assessed as inhibition of mycelium growth at 50 mg/L at 24 degC measured after 2 days; conditions: 48 h
[4] = test system: Culex pipiens pallens; experiment: Larvicidal activity against fourth-instar Culex pipiens pallens (mosquito) assessed as mortality at 2000 mg/L measured after 8 days; assay type: functional; conditions: 192 h
In short: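 Twenty fourth-instar Culex pipiens pallens larvae are placed in 10 mL of the test solution (acetone/distilled water, final 2000 mg L^-1) and reared for 8 days. Mortality is recorded as percent dead. Acetone serves as blank. Four replicates.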

[5] = test system: Corynespora cassiicola; experiment: Fungicidal activity Corynespora cassiicola assessed as inhibition of mycelium growth at 50 mg/L at 24 degC measured after 2 days; assay type: functional; conditions: 48 h
In short: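 Mycelial growth assay on potato dextrose agar. The compound, as a 50 mg L^-1 DMF solution, is mixed into the PDA and a fungus cake is placed on it. DMF serves as blank. Plates are incubated at 24 ± 0.5 °C for 2 days. Mycelial diameters are measured and the inhibitory rate is calculated from them. Three replicates.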

[6] = test system: Fusarium oxysporum; experiment: Fungicidal activity Fusarium oxysporum assessed as inhibition of mycelium growth at 50 mg/L at 24 degC measured after 2 days; conditions: 48 h
[7] = test system: Plutella xylostella; experiment: Insecticidal activity against Plutella xylostella assessed as mortality at 5 mg/L measured after 72 hr; assay type: functional

O=C(NC(=O)c1ccccc1Cl)OCc1ccc(-c2ccc(F)cc2)o1
mortality at 600 µg/mL [1]: 0%
inhibition at 50 µg/mL [2]: 40.6%
inhibition at 50 µg/mL [3]: 38.6%
mortality at 2000 µg/mL [4]: 10%
inhibition at 50 µg/mL [5]: 60.6%
inhibition at 50 µg/mL [6]: 4.46%

O=C(NC(=O)c1c(F)cccc1F)OCc1ccc(-c2ccccc2Cl)o1
mortality at 600 µg/mL [1]: 0%
inhibition at 50 µg/mL [2]: 66.6%
inhibition at 50 µg/mL [3]: 43.5%
mortality at 2000 µg/mL [4]: 0%
inhibition at 50 µg/mL [5]: 36.6%
inhibition at 50 µg/mL [6]: 41.2%

O=C(NC(=O)c1c(F)cccc1F)OCc1ccc(-c2cccc(Cl)c2)o1
mortality at 600 µg/mL [1]: 0%
inhibition at 50 µg/mL [2]: 63.5%
inhibition at 50 µg/mL [3]: 50.5%
mortality at 2000 µg/mL [4]: 10%
inhibition at 50 µg/mL [6]: 45.4%

O=C(NC(=O)c1c(F)cccc1F)OCc1ccc(-c2ccc(Cl)cc2)o1
mortality at 600 µg/mL [1]: 0%
inhibition at 50 µg/mL [2]: 100%
inhibition at 50 µg/mL [3]: 71.6%
mortality at 2000 µg/mL [4]: 10%
inhibition at 50 µg/mL [6]: 92.3%

O=C(NC(=O)c1c(F)cccc1F)OCc1ccc(-c2ccccc2Br)o1
mortality at 600 µg/mL [1]: 10%
inhibition at 50 µg/mL [2]: 54.3%
inhibition at 50 µg/mL [3]: 52.2%
mortality at 2000 µg/mL [4]: 20%
inhibition at 50 µg/mL [6]: 42.3%

O=C(NC(=O)c1c(F)cccc1F)OCc1ccc(-c2ccc(Br)cc2)o1
mortality at 600 µg/mL [1]: 10%
inhibition at 50 µg/mL [2]: 62.2%
inhibition at 50 µg/mL [3]: 57.8%
mortality at 2000 µg/mL [4]: 0%
inhibition at 50 µg/mL [5]: 63.3%
inhibition at 50 µg/mL [6]: 7.38%

O=C(NC(=O)c1c(Cl)cccc1Cl)OCc1ccc(-c2ccccc2F)o1
mortality at 600 µg/mL [1]: 10%
inhibition at 50 µg/mL [2]: 57.3%
inhibition at 50 µg/mL [3]: 36%
mortality at 2000 µg/mL [4]: 0%
inhibition at 50 µg/mL [5]: 70.4%
inhibition at 50 µg/mL [6]: 1.5%

O=C(NC(=O)c1c(Cl)cccc1Cl)OCc1ccc(-c2cccc(F)c2)o1
mortality at 600 µg/mL [1]: 20%
inhibition at 50 µg/mL [2]: 32.6%
inhibition at 50 µg/mL [3]: 12.9%
mortality at 2000 µg/mL [4]: 10%
inhibition at 50 µg/mL [5]: 62%
inhibition at 50 µg/mL [6]: 8.82%

O=C(NC(=O)c1c(Cl)cccc1Cl)OCc1ccc(-c2ccc(F)cc2)o1
mortality at 600 µg/mL [1]: 0%
inhibition at 50 µg/mL [2]: 37.1%
inhibition at 50 µg/mL [3]: 37.3%
mortality at 2000 µg/mL [4]: 0%
inhibition at 50 µg/mL [5]: 72.7%
inhibition at 50 µg/mL [6]: 35.3%

O=C(NC(=O)c1c(Cl)cccc1Cl)OCc1ccc(-c2ccc(F)cc2F)o1
mortality at 600 µg/mL [1]: 1%
inhibition at 50 µg/mL [2]: 27.9%
inhibition at 50 µg/mL [3]: 16%
mortality at 2000 µg/mL [4]: 10%
inhibition at 50 µg/mL [5]: 63.3%
inhibition at 50 µg/mL [6]: 15.9%

O=C(NC(=O)c1c(Cl)cccc1Cl)OCc1ccc(-c2ccccc2Cl)o1
mortality at 600 µg/mL [1]: 0%
inhibition at 50 µg/mL [2]: 41.4%
inhibition at 50 µg/mL [3]: 34.7%
mortality at 2000 µg/mL [4]: 0%
inhibition at 50 µg/mL [5]: 83.1%
inhibition at 50 µg/mL [6]: 35.3%

O=C(NC(=O)c1c(Cl)cccc1Cl)OCc1ccc(-c2cccc(Cl)c2)o1
mortality at 600 µg/mL [1]: 10%
inhibition at 50 µg/mL [2]: 13%
inhibition at 50 µg/mL [3]: 19%
mortality at 2000 µg/mL [4]: 10%
inhibition at 50 µg/mL [5]: 53.3%
inhibition at 50 µg/mL [6]: 14.5%

O=C(NC(=O)c1c(Cl)cccc1Cl)OCc1ccc(-c2ccc(Cl)cc2)o1
mortality at 600 µg/mL [1]: 10%
inhibition at 50 µg/mL [2]: 48.1%
inhibition at 50 µg/mL [3]: 33.3%
mortality at 2000 µg/mL [4]: 0%
inhibition at 50 µg/mL [5]: 67.9%
inhibition at 50 µg/mL [6]: 44.6%

O=C(NC(=O)c1c(Cl)cccc1Cl)OCc1ccc(-c2ccccc2Br)o1
mortality at 600 µg/mL [1]: 0%
inhibition at 50 µg/mL [2]: 44.8%
inhibition at 50 µg/mL [3]: 39.9%
mortality at 2000 µg/mL [4]: 0%
inhibition at 50 µg/mL [5]: 79.2%
inhibition at 50 µg/mL [6]: 42.3%

O=C(NC(=O)c1c(Cl)cccc1Cl)OCc1ccc(-c2ccc(Br)cc2)o1
mortality at 600 µg/mL [1]: 0%
inhibition at 50 µg/mL [2]: 52.8%
inhibition at 50 µg/mL [3]: 54.4%
mortality at 2000 µg/mL [4]: 10%
inhibition at 50 µg/mL [5]: 64.7%
inhibition at 50 µg/mL [6]: 32.8%

O=C(NC(=O)c1ccccc1Cl)OCc1ccc(-c2ccccc2F)o1
mortality at 600 µg/mL [1]: 0%
inhibition at 50 µg/mL [2]: 34.4%
inhibition at 50 µg/mL [3]: 26.3%
mortality at 2000 µg/mL [4]: 10%
inhibition at 50 µg/mL [5]: 65.3%
inhibition at 50 µg/mL [6]: 1.5%

O=C(NC(=O)c1ccccc1Cl)OCc1ccc(-c2cccc(F)c2)o1
mortality at 600 µg/mL [1]: 0%
inhibition at 50 µg/mL [2]: 48.9%
inhibition at 50 µg/mL [3]: 37.3%
mortality at 2000 µg/mL [4]: 10%
inhibition at 50 µg/mL [5]: 53.3%
inhibition at 50 µg/mL [6]: 14.5%

O=C(NC(=O)c1ccccc1Cl)OCc1ccc(-c2ccccc2Cl)o1
mortality at 600 µg/mL [1]: 0%
inhibition at 50 µg/mL [2]: 25%
inhibition at 50 µg/mL [3]: 43.8%
mortality at 2000 µg/mL [4]: 20%
inhibition at 50 µg/mL [5]: 69.8%
inhibition at 50 µg/mL [6]: 0%

O=C(NC(=O)c1ccccc1Cl)OCc1ccc(-c2cccc(Cl)c2)o1
mortality at 600 µg/mL [1]: 0%
inhibition at 50 µg/mL [2]: 24.1%
inhibition at 50 µg/mL [3]: 24.9%
mortality at 2000 µg/mL [4]: 0%
inhibition at 50 µg/mL [5]: 38.6%
inhibition at 50 µg/mL [6]: -3.03%

O=C(NC(=O)c1ccccc1Cl)OCc1ccc(-c2ccc(Cl)cc2)o1
mortality at 600 µg/mL [1]: 0%
inhibition at 50 µg/mL [2]: 55.1%
inhibition at 50 µg/mL [3]: 66%
mortality at 2000 µg/mL [4]: 10%
inhibition at 50 µg/mL [5]: 75.5%
inhibition at 50 µg/mL [6]: 14.5%

O=C(NC(=O)c1ccccc1Cl)OCc1ccc(-c2ccccc2Br)o1
mortality at 600 µg/mL [1]: 0%
inhibition at 50 µg/mL [2]: 54.3%
inhibition at 50 µg/mL [3]: 42.5%
mortality at 2000 µg/mL [4]: 0%
inhibition at 50 µg/mL [5]: 67.3%
inhibition at 50 µg/mL [6]: 25.2%

O=C(NC(=O)c1ccccc1Cl)OCc1ccc(-c2ccc(Br)cc2)o1
mortality at 600 µg/mL [1]: 0%
inhibition at 50 µg/mL [2]: 34.4%
inhibition at 50 µg/mL [3]: 59.9%
mortality at 2000 µg/mL [4]: 10%
inhibition at 50 µg/mL [5]: 50.2%
inhibition at 50 µg/mL [6]: 10.2%

O=C(NC(=O)c1c(F)cccc1F)OCc1ccc(-c2ccccc2F)o1
mortality at 600 µg/mL [1]: 0%
inhibition at 50 µg/mL [2]: 70.4%
inhibition at 50 µg/mL [3]: 44.5%
mortality at 2000 µg/mL [4]: 0%
inhibition at 50 µg/mL [6]: 44.6%

O=C(NC(=O)c1c(F)cccc1F)OCc1ccc(-c2cccc(F)c2)o1
mortality at 600 µg/mL [1]: 0%
inhibition at 50 µg/mL [2]: 60.4%
inhibition at 50 µg/mL [3]: 31.5%
mortality at 2000 µg/mL [4]: 10%
inhibition at 50 µg/mL [5]: 38.4%
inhibition at 50 µg/mL [6]: 7.63%

O=C(NC(=O)c1c(F)cccc1F)OCc1ccc(-c2ccc(F)cc2)o1
mortality at 600 µg/mL [1]: 10%
inhibition at 50 µg/mL [2]: 58.5%
inhibition at 50 µg/mL [3]: 22.1%
mortality at 2000 µg/mL [4]: 0%
inhibition at 50 µg/mL [5]: 56%
inhibition at 50 µg/mL [6]: 49.4%

O=C(NC(=O)c1c(F)cccc1F)OCc1ccc(-c2ccc(F)cc2F)o1
mortality at 600 µg/mL [1]: 0%
inhibition at 50 µg/mL [2]: 64%
inhibition at 50 µg/mL [3]: 42.5%
mortality at 2000 µg/mL [4]: 10%
inhibition at 50 µg/mL [6]: 44.6%

N#Cc1c(Cl)c(Cl)c(Cl)c(C#N)c1Cl [CHLOROTHALONIL]
inhibition at 50 µg/mL [3]: 23.3%

N#Cc1nn(-c2c(Cl)cc(C(F)(F)F)cc2Cl)c(N)c1[S+]([O-])C(F)(F)F (stereo unspecified) [FIPRONIL]
mortality at 5 µg/mL [7]: 100%

Cc1cc(C)nc(Nc2ccccc2)n1 [PYRIMETHANIL]
inhibition at 50 µg/mL [2]: 48.9%

CC(C)(C)N(NC(=O)c1ccccc1)C(=O)c1ccccc1 [RH-5849]
mortality at 2000 µg/mL [4]: 0%

COC(=O)NC(=S)Nc1ccccc1NC(=S)NC(=O)OC [THIOPHANATE METHYL]
inhibition at 50 µg/mL [6]: 34.2%
